Shown are actives, neighbours in structure and some others; about 8.9% of the full set was active somewhere.
Lmaj promast: reduces viability of Leishmania major promastigotes. resazurin fluorescence viability. inhibition, % at 10 µM. 200,000 tested, 9% active; in the data active = inhibition above about 50%;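 note: promastigotes grown with compound for 44 hours at 28 °C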
MT stabilize HCS: microtubule stabilization, imaging screen. HeLa tubulin immunostaining HCS, 24 h; share of cells brighter than vehicle mean+2SD. % tubulin-high responders, % at 10 µM. 200,000 tested, 0.83% active. AID 2205;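 active = plate Z-score above 3 for both tubulin-high and condensed-nucleus cell shares, with cell loss under 80%, at 10 µM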;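 note: anti alpha tubulin signal scored within the nucleus-defined area of each cell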
Dynein cargo inh: blocks dynein driven cargo transport along microtubules. z-score, hits read low. AID 1381. 3617.4 mouse cells, GR-EGFP nuclear translocation imaging; test concentration mostly 20 µM; stimulated with dexamethasone, 1 µM; active compounds read low. 220,000 tested, 0.47% active;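 active = plate z-score of nuclear minus cytoplasmic receptor signal below a set negative limit, without overly bright fluorescence or cell loss, cut at about -3.5 in these data, passing the limit was not always enough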;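 note: z-score of nuclear minus cytoplasmic ring GR-EGFP intensity difference per well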
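Buffer or medium: tet-free medium with charcoal-stripped serum / Also added: dexamethasone agonist, 1.0 µM final, for 30 min / Timing: induction 48 h, compound 1 h, agonist 30 min / Measured by: high-content fluorescence imaging after fixation / Read-out: nuclear-to-cytoplasmic GR-EGFP distribution per well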
b-catenin transl: modulators of beta-catenin nuclear translocation; nuclear translocation activity, % at 5 µM; 190,000 tested, 0.3% active; HeLa beta-catenin nuclear translocation, immunofluorescence imaging; AID 1665;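 active = nuclear translocation activity above 50% at 5 µM, with a well cell count of 50 or more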;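 note: per-cell ratio of nuclear to cytoplasmic median beta-catenin stain intensity; plate controls were DMSO negative control for no effect and GSK-3 inhibitor IX positive control for full effect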
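Test system: human HeLa cell line; Doses: 5 µM primary, 0.02–20 µM confirmation; Incubation: 24 h compound exposure, 37°C; Detection: beta-catenin immunofluorescence imaging with DAPI; Read-out: beta-catenin nuclear/cytoplasmic ratio, % activation.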
HSV augment: increases HSV replication in cells. HSV replication augmentation in cells, fold increase. maximum fold increase. 220,000 tested, 0.005% active. AID 1956; in the data active = maximum fold increase above about 1.5; tested in PC3 cells
Starred values were filed as active, the others as inactive; i = inactive; x = no result given.

SMILES	Lmaj promast	MT stabilize HCS	Dynein cargo inh	b-catenin transl	HSV augment
CCC(Sc1nc2ccccc2c(=O)n1CCN1CCOCC1)C(=O)NCc1cccnc1 (stereo unspecified)	5	2	-0.36	x	i
Cc1ccc(-n2c(SCc3ccc([N+](=O)[O-])cc3)nc3ccccc3c2=O)cc1	38	2	4.4	-1	i
CCOC(=O)c1c(C)n(C)c2cc(Br)c(OC)cc12	-1	2	0.82	-4	i
CCOC(=O)c1ccc(NC(=O)c2ccccc2[N+](=O)[O-])cc1	2	1	-0.57	x	i
COc1ccc(-c2csc(NC(=O)COc3ccc(N(C)S(=O)(=O)c4ccc(C)cc4)cc3)n2)cc1	95*	1	-0.64	2	i
Cc1cccc(C(=O)NCCc2ccc(S(N)(=O)=O)cc2)c1[N+](=O)[O-]	87*	1	2	-8	i
COc1cc(/C=C2/NC(=O)N(Cc3ccccc3F)C2=O)ccc1Oc1ccc([N+](=O)[O-])cn1	80*	2	1.3	-2	i
O=C(N/N=C/c1ccccn1)c1cc(-c2ccc3ccccc3c2)n[nH]1	84*	11	0.01	7	i
CN1/C(=C\C(=O)c2cccs2)C(C)(C)c2ccccc21	22	5	0.11	-1	i
CCN1CCN(c2ccc(NC(=O)c3ccccc3F)cc2Cl)CC1	75*	3	2.9	0	i
COCCn1nnnc1C(c1ccc(OC)c(OC)c1)N1CCN(c2nc3ccccc3s2)CC1 (stereo unspecified)	83*	5	-0.45	-5	i
Cc1cc(C)c(OCCCCN(C)C)c(Br)c1	85*	2	1.7	0	i
CCC(=O)NC(NC(=S)Nc1cccc2cccnc12)C(Cl)(Cl)Cl (stereo unspecified)	1	3	0.39	-1	i
CC/C(O)=C1\C(=O)CC(c2ccccc2)CC1=NCCc1c(C)[nH]c2ccc(C)cc12 (stereo unspecified)	73*	3	-1.1	-2	i
O=c1cc(N2CCN(c3ccccc3Cl)CC2)[nH]c(=O)n1Cc1ccc(F)cc1	x	x	0.07	1	i
COC(=O)C1=C(C)N(CCCC(=O)O)C(=O)NC1c1cccc(OC)c1 (stereo unspecified)	x	x	x	x	i
O=C(CSCc1ccccc1)NCc1ccc2c(c1)OCO2	-7	3	0.66	-2	i
Cc1ccc(N(C(=O)CCC(=O)Nc2cc(C)on2)C(C(=O)NC2CCCC2)c2cccs2)cc1 (stereo unspecified)	54*	2	0.27	-1	i
Cc1sc2ccc3sccc3c2[n+]1C	-2	2	1.9	1	i
Cc1ccc(-c2nc(SCC(=O)N(C)C3CCS(=O)(=O)C3)[nH]c2-c2ccc(C)cc2)cc1 (stereo unspecified)	94*	2	-0.058	1	i
COC(=O)N/N=C/c1ccccc1	1	6	0.38	-1	i
N/C(=N\OC(=O)c1ccco1)c1cccc([N+](=O)[O-])c1	-5	1	-0.91	-2	i
C/C(=N\NC(=O)c1ccccc1)c1ccc(N2CCCCC2)cc1	-5	3	-1	4	i
CC1CCN(C2=NC(=O)/C(=C/c3cn(-c4ccccc4)nc3-c3cccc(S(=O)(=O)N(C)C)c3)S2)CC1	80*	4	0.059	-4	i
Cc1cc(NC(=O)CN2CCCC(C)C2)no1 (stereo unspecified)	5	3	2.3	-1	i
SMILES	Lmaj promast	MT stabilize HCS	Dynein cargo inh	b-catenin transl	HSV augment
O=C(Nc1nnc(-c2ccco2)s1)C1CCCCC1	-5	4	-0.04	0	i
CC(C)Cn1nc(NS(=O)(=O)c2ccccc2)c2cc3ccccc3nc21	37	4	-0.56	2	i
CCCCNC(=S)Nc1cc([N+](=O)[O-])ccc1C	74*	2	-0.068	0	i
CC1CN(S(=O)(=O)c2cccc(C(=O)NN3CCN(C)CC3)c2)CC(C)O1 (stereo unspecified)	-5	7	0.14	0	i
CCC/C(O)=C1\C(=O)CC(c2ccccc2)CC1=NCCc1c(C)[nH]c2ccc(C)cc12 (stereo unspecified)	58*	1	0.53	2	i
C=CCCC(=O)Nc1nc(C)c(-c2csc(Nc3cc(Cl)ccc3OC)n2)s1	33	54*	0.27	4	i
CN(C)/C=N/c1nc2nccc(-c3ccc(Cl)cc3)n2n1	6	4	0.11	4	i

High-throughput results as filed in PubChem.
